{"source": "ChEMBL document CHEMBL1132987", "about": "“Phosphorylated morpholine acetal human neurokinin-1 receptor antagonists as water-soluble prodrugs” (J Med Chem, 2000)", "key": {"Mustela putorius furo [1]": {"system": "Mustela putorius furo", "assay": "(§1) Dose dependent reduction in cisplatin-induced retching in ferrets at 0.3 mg/kg iv dose", "type": "functional", "summary_of_the_method": "(§2)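 Ferrets were pretreated intravenously at 0.1, 0.3 or 1.0 mg/kg, then given cisplatin at 10 mg/kg iv. Retches and vomits were counted over a 4 h observation period and reported as mean counts, with n = 4 per group. Vehicle-pretreated controls (n = 4-6) were run alongside.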"}, "Cavia porcellus [2]": {"system": "Cavia porcellus", "assay": "Inhibitory dose (ID50) was determined after oral administration followed by resiniferatoxin (RTX) challenge 24 hour before", "type": "functional", "conditions": "read-out: ID50 (the source's name)", "summary_of_the_method": "(§3)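 Guinea pigs received the compound orally or intravenously at either 1 h or 24 h before a systemic resiniferatoxin challenge, each line matching its own route and interval. The challenge induces SP-mediated systemic vascular leakage. ID50 (mg/kg) was derived from dose-response data using 2-11 animals per data point.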"}, "Mustela putorius furo [3]": {"system": "Mustela putorius furo", "assay": "(§4) Dose-dependent reduction in cisplatin-induced vomiting in ferrets at 1.0 mg/kg iv dose", "type": "functional", "summary_of_the_method": "as §2"}, "Mustela putorius furo [4]": {"system": "Mustela putorius furo", "assay": "(§5) Dose dependent reduction in cisplatin-induced retching in ferrets at 0.1 mg/kg iv dose", "type": "functional", "summary_of_the_method": "as §2"}, "Mustela putorius furo [5]": {"system": "Mustela putorius furo", "assay": "(§6) Dose-dependent reduction in cisplatin-induced vomiting in ferrets at 0.1 mg/kg iv dose", "type": "functional", "summary_of_the_method": "as §2"}, "Cavia porcellus [6]": {"system": "Cavia porcellus", "assay": "Inhibitory dose (ID50) was determined after oral administration followed by resiniferatoxin (RTX) challenge 1 hour", "type": "functional", "conditions": "read-out: ID50 (the source's name)", "summary_of_the_method": "as §3"}, "Mustela putorius furo [7]": {"system": "Mustela putorius furo", "assay": "(§7) Dose dependent reduction in cisplatin-induced retching in ferrets at 1.0 mg/kg iv dose", "type": "functional", "summary_of_the_method": "as §2"}, "Cavia porcellus [8]": {"system": "Cavia porcellus", "assay": "Inhibitory dose (ID50) was determined after intravenous administration followed by resiniferatoxin (RTX) challenge 1 hour before", "type": "functional", "conditions": "read-out: ID50 (the source's name)", "summary_of_the_method": "as §3"}, "Mustela putorius furo [9]": {"system": "Mustela putorius furo", "assay": "(§8) Dose-dependent reduction in cisplatin-induced vomiting in ferrets at 0.3 mg/kg iv dose", "type": "functional", "summary_of_the_method": "as §2"}, "Mustela putorius furo [10]": {"system": "Mustela putorius furo", "assay": "inhibitory dose was determined after intravenous administration of the compound.", "type": "functional"}, "[11]": {"assay": "Area under curve (AUC) was determined after intravenous administration in dog at a dose of 2 mg/kg", "type": "ADME, organism-based, Canis lupus familiaris", "set-up": "dose 2 mg/kg, route intravenous", "conditions": "in vivo", "summary_of_the_method": "(§9)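 The parent antagonist was given intravenously to rats (0.2, 2 and 5 mg/kg) or dogs. AUC of the parent was taken from plasma concentration–time data, and values are averages. Plasma levels were measured by HPLC-MS/MS.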"}, "[12]": {"assay": "Area under curve was determined after intravenous administration of compound as Bis(N-methyl-D-glucamine) salt in rat at a dose 1 mg/kg", "type": "ADME, organism-based", "set-up": "dose 1 mg/kg, route intravenous", "conditions": "in vivo", "summary_of_the_method": "(§10)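 The phosphate prodrug, as its bis(N-methyl-D-glucamine) salt, was dosed intravenously to rats (1, 8, 25 mg/kg) and dogs (0.5, 2, 32 mg/kg). The reported AUC is of the released parent antagonist in plasma, given as an average. Plasma prodrug and parent were followed by HPLC-MS/MS.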"}, "Mustela putorius furo [13]": {"system": "Mustela putorius furo", "assay": "as §4", "type": "functional", "remark": "listed apart in the source"}, "[14]": {"assay": "Area under curve (AUC) was determined after intravenous administration of compound as Bis(N-methyl-D-glucamine) salt in dog at a dose of 32 mg/Kg", "type": "ADME, organism-based, Canis lupus familiaris", "conditions": "in vivo", "summary_of_the_method": "as §10"}, "Cavia porcellus [15]": {"system": "Cavia porcellus", "assay": "Dose (ID50) for inhibition of SP-mediated vascular leakage was determined after oral administration followed by resiniferatoxin (RTX) challenge 1 hour", "type": "functional", "conditions": "read-out: ID50 (the source's name)", "summary_of_the_method": "as §3"}, "Mustela putorius furo [16]": {"system": "Mustela putorius furo", "assay": "as §5", "type": "functional", "remark": "listed apart in the source"}, "Mustela putorius furo [17]": {"system": "Mustela putorius furo", "assay": "as §8", "type": "functional", "remark": "listed apart in the source"}, "Mustela putorius furo [18]": {"system": "Mustela putorius furo", "assay": "as §6", "type": "functional", "remark": "listed apart in the source"}, "[19]": {"assay": "Area under curve (AUC) was determined after intravenous administration in rat at a dose of 2 mg/kg", "type": "ADME, organism-based", "set-up": "dose 2 mg/kg, route intravenous", "conditions": "in vivo", "summary_of_the_method": "as §9"}, "[20]": {"assay": "Area under curve (AUC) was determined after intravenous administration of compound as Bis(N-methyl-D-glucamine) salt in dog at a dose of 2 mg/Kg", "type": "ADME, organism-based, Canis lupus familiaris", "conditions": "in vivo", "summary_of_the_method": "as §10"}, "[21]": {"assay": "Area under curve (AUC) was determined after intravenous administration in rat at a dose of 5 mg/kg", "type": "ADME, organism-based", "set-up": "dose 5 mg/kg, route intravenous", "conditions": "in vivo", "summary_of_the_method": "as §9"}, "Cavia porcellus [22]": {"system": "Cavia porcellus", "assay": "Dose (ID50) for inhibition of SP-mediated vascular leakage was determined after intravenous administration followed by resiniferatoxin (RTX) challenge 24 hour before", "type": "functional", "conditions": "read-out: ID50 (the source's name)"}, "Mustela putorius furo [23]": {"system": "Mustela putorius furo", "assay": "as §7", "type": "functional", "remark": "listed apart in the source"}, "[24]": {"assay": "Area under curve (AUC) was determined after intravenous administration of compound as Bis(N-methyl-D-glucamine) salt in dog at a dose of 0.5 mg/Kg", "type": "ADME, organism-based, Canis lupus familiaris", "conditions": "in vivo", "summary_of_the_method": "as §10"}, "Mustela putorius furo [25]": {"system": "Mustela putorius furo", "assay": "as §1", "type": "functional", "remark": "listed apart in the source"}, "Cavia porcellus [26]": {"system": "Cavia porcellus", "assay": "Dose (ID50) for inhibition of SP-mediated vascular leakage was determined after intravenous administration followed by resiniferatoxin (RTX) challenge 1 hour before", "type": "functional", "conditions": "read-out: ID50 (the source's name)", "summary_of_the_method": "as §3"}, "[27]": {"assay": "Area under curve was determined after intravenous administration of compound as Bis(N-methyl-D-glucamine) salt in rat at a dose 8 mg/kg", "type": "ADME, organism-based", "set-up": "dose 8 mg/kg, route intravenous", "conditions": "in vivo", "summary_of_the_method": "as §10"}, "[28]": {"assay": "Area under curve (AUC) was determined after intravenous administration in dog at a dose of 0.5 mg/kg", "type": "ADME, organism-based, Canis lupus familiaris", "set-up": "dose 0.5 mg/kg, route intravenous", "conditions": "in vivo", "summary_of_the_method": "as §9"}, "[29]": {"assay": "Area under curve (AUC) was determined after intravenous administration of compound as Bis(N-methyl-D-glucamine) salt in rat at a dose 25 mg/Kg", "type": "ADME, organism-based", "conditions": "in vivo", "summary_of_the_method": "as §10"}}}
{"smiles": "CNC[C@H](O)[C@@H](O)[C@H](O)[C@H](O)CO.C[C@@H](O[C@H]1OCCN(Cc2nc(O)n(P(=O)(O)O)n2)[C@H]1c1ccc(F)cc1)c1cc(C(F)(F)F)cc(C(F)(F)F)c1", "values": [{"measurement": "Incidence_count", "setting": "Mustela putorius furo [1]", "value": 26}, {"measurement": "ED50", "setting": "Cavia porcellus [2]", "value": 0.9, "unit": "mg/kg"}, {"measurement": "Incidence_count", "setting": "Mustela putorius furo [3]", "value": 1}, {"measurement": "Incidence_count", "setting": "Mustela putorius furo [4]", "value": 115}, {"measurement": "Incidence_count", "setting": "Mustela putorius furo [5]", "value": 16}, {"measurement": "ED50", "setting": "Cavia porcellus [6]", "value": 0.016, "unit": "mg/kg"}, {"measurement": "Incidence_count", "setting": "Mustela putorius furo [7]", "value": 2}, {"measurement": "ED50", "setting": "Cavia porcellus [8]", "value": 0.006, "unit": "mg/kg"}, {"measurement": "Incidence_count", "setting": "Mustela putorius furo [9]", "value": 4}, {"measurement": "ID90", "setting": "Mustela putorius furo [10]", "value": 0.8, "unit": "mg/kg"}]}
{"smiles": "C[C@@H](O[C@H]1OCCN(Cc2n[nH]c(=O)[nH]2)[C@H]1c1ccc(F)cc1)c1cc(C(F)(F)F)cc(C(F)(F)F)c1", "note": "[APREPITANT]", "values": [{"measurement": "AUC", "setting": "[11]", "value": 38, "unit": "µg·h/mL"}, {"measurement": "AUC", "setting": "[12]", "value": 0.57, "unit": "µg·h/mL"}, {"measurement": "Incidence_count", "setting": "Mustela putorius furo [13]", "value": 0}, {"measurement": "AUC", "setting": "[14]", "value": 370, "unit": "µg·h/mL"}, {"measurement": "ED50", "setting": "Cavia porcellus [15]", "value": 0.012, "unit": "mg/kg"}, {"measurement": "Incidence_count", "setting": "Mustela putorius furo [16]", "value": 90}, {"measurement": "Incidence_count", "setting": "Mustela putorius furo [17]", "value": 1}, {"measurement": "Incidence_count", "setting": "Mustela putorius furo [18]", "value": 13}, {"measurement": "AUC", "setting": "[19]", "value": 2.7, "unit": "µg·h/mL"}, {"measurement": "AUC", "setting": "[20]", "value": 8.9, "unit": "µg·h/mL"}, {"measurement": "AUC", "setting": "[21]", "value": 6.4, "unit": "µg·h/mL"}, {"measurement": "ED50", "setting": "Cavia porcellus [22]", "value": 0.5, "unit": "mg/kg"}, {"measurement": "Incidence_count", "setting": "Mustela putorius furo [23]", "value": 0}, {"measurement": "AUC", "setting": "[24]", "value": 1.1, "unit": "µg·h/mL"}, {"measurement": "Incidence_count", "setting": "Mustela putorius furo [25]", "value": 5}, {"measurement": "ED50", "setting": "Cavia porcellus [26]", "value": 0.002, "unit": "mg/kg"}, {"measurement": "AUC", "setting": "[27]", "value": 6.3, "unit": "µg·h/mL"}, {"measurement": "AUC", "setting": "[28]", "value": 3.8, "unit": "µg·h/mL"}, {"measurement": "AUC", "setting": "[29]", "value": 22, "unit": "µg·h/mL"}, {"measurement": "ID90", "setting": "Mustela putorius furo [10]", "value": 0.3, "unit": "mg/kg"}]}
